Key:
Pyrrhocoris apterus [1] = experiment: Inhibition of metamorphosis in freshly molted Pyrrhocoris apterus (red firebug) fourth-instar nymph assessed as compound dose per individual causing reduction in metamorphosis by oral drinking assay; type: functional
How it was run: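 Drinking assay: compound in acetone was added to distilled water with Tween-80 at 0.025, 0.25, 2.5 and 25 per microlitre. It was offered in cotton-plugged glass vials at the end of the fourth nymphal instar, with the acetone/water/Tween-80 mixture as reference. Ten insects per concentration, three replicates, 25 ± 0.5 °C, 16L:8D, 50 ± 5% RH. Metamorphosis inhibition was scored morphologically after the last ecdysis.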

Pyrrhocoris apterus [2] = experiment: Inhibition of metamorphosis in freshly molted Pyrrhocoris apterus (red firebug) fifth-instar nymph assessed as compound dose per individual causing reduction in metamorphosis by topical screening test; type: functional
How it was run: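 Topical application with a Burkhard microapplicator; acetone alone served as the reference treatment. Ten insects per dose, three replicates. Insects were held in Petri dishes at 25 ± 0.5 °C, 16L:8D, 50 ± 5% RH, and checked daily. The degree of metamorphosis inhibition was scored morphologically after the next molt. ID-50 per individual was computed from linear regression tested by ANOVA.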

SMILES	ID50 (Pyrrhocoris apterus [1]) [µg]	ID50 (Pyrrhocoris apterus [2]) [µg]
CCOC(=O)NCCOc1ccc(C[C@@H]2CCCC[C@@H]2OC(=O)CCC(=O)O[C@H]2CC[C@@]3(C)C(=CC[C@H]4[C@@H]5CC[C@H]([C@H](C)/C=C/[C@@H](CC)C(C)C)[C@@]5(C)CC[C@@H]43)C2)cc1	4.989	0.0185
CCOC(=O)NCCOc1ccc(C[C@H]2CCCC[C@@H]2OC(=O)CCC(=O)O[C@H]2CC[C@@]3(C)C(=CC[C@H]4[C@@H]5CC[C@H]([C@H](C)/C=C/[C@@H](CC)C(C)C)[C@@]5(C)CC[C@@H]43)C2)cc1	>25	>5
CCOC(=O)NCCOc1ccc(C[C@@H]2CCCC[C@@H]2OC(=O)CC[C@@H](C)[C@H]2CC[C@H]3[C@@H]4[C@H](OC=O)C[C@@H]5C[C@H](OC=O)CC[C@]5(C)[C@H]4C[C@H](OC=O)[C@]23C)cc1	0.051	0.094
CCOC(=O)NCCOc1ccc(C[C@H]2CCCC[C@@H]2OC(=O)CC[C@@H](C)[C@H]2CC[C@H]3[C@@H]4[C@H](OC=O)C[C@@H]5C[C@H](OC=O)CC[C@]5(C)[C@H]4C[C@H](OC=O)[C@]23C)cc1	6.153	1.775
CCOC(=O)NCCOc1ccc(C[C@@H]2CCCC[C@@H]2OC(=O)CC[C@@H](C)[C@H]2CC[C@H]3[C@@H]4[C@H](OC=O)C[C@@H]5C[C@H](O)CC[C@]5(C)[C@H]4C[C@H](OC=O)[C@]23C)cc1	0.423	0.062
CCOC(=O)NCCOc1ccc(C[C@H]2CCCC[C@@H]2OC(=O)CC[C@@H](C)[C@H]2CC[C@H]3[C@@H]4[C@H](OC=O)C[C@@H]5C[C@H](O)CC[C@]5(C)[C@H]4C[C@H](OC=O)[C@]23C)cc1	>25	>5
CCOC(=O)NCCOc1ccc(C[C@H]2CCCC[C@@H]2O)cc1 (relative stereo)	0.5	0.71
CCOC(=O)NCCOc1ccc(C[C@@H]2CCCC[C@@H]2O)cc1 (relative stereo)	0.0012	0.001
COC(C)(C)CCC[C@H](C)C/C=C/C(C)=C/C(=O)OC(C)C [METHOPRENE]	0.41	0.01
CCOC(=O)NCCOc1ccc(Oc2ccccc2)cc1 [PHENOXYCARB]	0.2	0.09
CC(COc1ccc(Oc2ccccc2)cc1)Oc1ccccn1 (configuration not stated) [PYRIPROXYFEN]	25	2.3

From ChEMBL document CHEMBL3046445, “Steroid conjugates: Synthesis and preliminary biological testing of pro-juvenoids” (2010)
